A number with no mark means an inactive call. Results filed as inconclusive are left out. Activity calls are given as the source filed them.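 Rule for the calls, unless noted: active = viability increase at or above a cutoff of the median across tested compounds plus 3 SD (cut at about 8.5% in these data, passing the limit was not always enough); inconclusive = some gains above the cutoff, reason not given; inactive = the rest.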
What was measured:
[1] = S. cerevisiae growth inhibition in permissive medium (OD615), pilot counter-assay for S. cerevisiae lifespan shortening project, permissive growth control (AID 705;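 active = growth inhibition above 25% in both replicates, a cutoff set 3 SD above the mean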); details: OD615, 24 h, at 10 µM, hits give high values
Summary of the method: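 System: Engineered DeaD yeast | Buffer or medium: SC raffinose/galactose permissive medium | Doses: 10 µM single dose, 0.25% DMSO | Times: 24 h exposure, 30 °C | Measured by: OD615 turbidity read | Read-out: Yeast growth inhibition indicated by reduced 24 h OD615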

[2] = S. cerevisiae growth inhibition in restrictive medium, OD615, pilot screen, restrictive growth control, yeast lifespan reduction project (AID 706;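 active = growth inhibition above a set limit, 3 SD over mean compound inhibition, in both replicates, cut at about 43% in these data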;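 note: modified DeaD lifespan yeast strain shifted to restrictive glucose medium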); details: OD615, 48 h, at 10 µM, hits give high values
Summary of the method: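 Assay system: engineered S. cerevisiae DeaD strain; Buffer or medium: CSMM-D glucose medium; Dosing: 10 µM compound, 0.25% DMSO; Times: cell pre-growth 4 h, compound exposure 48 h, 30 °C; Detection: absorbance (optical density) measured at 615 nm.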

[3] = doxorubicin toxicity protection in MRP-1 cells – H69AR cells, CellTiter-Glo, duplicate, MRP-1 activator project, pilot screen (AID 807); details: H69AR viability with doxorubicin, CellTiter-Glo luminescence; at 10 µM; hits give high values;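 note: compound pretreatment 18-22 h then 72 h combined with doxorubicin; 0% = doxorubicin alone and 100% = vehicle without doxorubicin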
[4] = viability of HCT116 without oncogenic beta-catenin – human colon tumor cells, pilot screen (AID 823;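 active = cell viability at or below a set limit in both duplicate runs, the limit being the all-compound median minus 4 SD, cut at about 23% in these data, passing the limit was not always enough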;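 note: 0% = wells killed by 20 µM Hyamine and 100% = untreated DMSO cell wells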); details: HCT116 beta-catenin knockout viability, CellTiter-Glo, 60 h; at 10 µM; hits give low values
[5] = viability of PTEN-null HCT116 cells – cell-based, HCT116 clonal line, CellTiter-Glo, pilot screen (AID 824;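 active = viability at or below 27.92% in each of two runs, the all-compound median minus 4 SD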;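 note: 0% = 20 µM Hyamine control and 100% = vehicle cell control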); details: HCT116 PTEN-deleted viability, 60 h, at 10 µM, hits give low values
[6] = RAM pathway blockade in budding yeast – dse1pr::URA3 reporter, 5-FOA selection, pilot screen (AID 869;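 active = inhibition over a set limit, the all-compound mean plus 3 SD, in both replicate runs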;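 note: 0% = DMSO wells with no growth and 100% = 10 µM 1-NA-PP1 with full growth; RAM network block rescues cells from 5-FOA so hits raise OD615 growth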); details: S. cerevisiae dse1pr::URA3 5-FOA growth, OD615, 2 d; at 10 µM; hits give high values; strain carries analog-sensitive mutant Cbk1 kinase
[7] = RAM signaling pathway blockade in yeast – S. cerevisiae, Pdr1DBD-CYC8 efflux-inhibited sensitized strain, primary screen (AID 1298;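 active = RAM network inhibition above 8.4% in each of two replicates, 3 SD over the compound average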;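 note: 0% = DMSO untreated cells without growth and 100% = 10 µM 1-NA-PP1 full growth; higher means more yeast growth rescued from 5-FOA killing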); details: S. cerevisiae cbk1-as DSE1-URA3 strain, 5-FOA growth OD615, 2 d; at 50 µM; hits give high values

Row | Structure (SMILES) | growth inhibition [1] [%] | growth inhibition [2] [%] | viability increase [3] [%] | viability [4] | viability [5] | inhibition [6] [%] | RAM network inhibition [7] [%]
1 | Cc1nc(N2CCN(C(=O)c3ccco3)CC2)c2c3c(sc2n1)CCC3 | -10.5 | 5.55 | -1.12 | 79.8% | 83% | 1.16 | 5
2 | CCOC(=O)c1sc(NCCNc2nc(C)c(C(=O)OCC)s2)nc1C | 2.36 | -21.8 | -3.12 | 94.1% | 89% | 0.595 | 5.86
3 | N#Cc1nc(COc2ccccc2)oc1N1CCCCC1 | -9.45 | 10.3 | 2.53 | 87.5% | 88.9% | 0.495 | -1.83
4 | C=CCNC(=O)c1cnc2n(c1=O)CCS2 | 5.17 | 5.46 | 2.16 | 103% | 109% | 1.68 | -1.87
5 | Cc1cc2oc(C(=O)NCc3ccncc3)c(C)c2cc1C | -3.59 | 10.7 | 0.54 | 96.4% | 89.6% | 0.7 | -0.89
6 | c1ccc(OCc2nn3c(-c4ccccn4)nnc3s2)cc1 | 7.46 | 34 | 0.02 | 104% | 94% | 1.48 | 2.54
7 | CCOC(=O)c1ccc(Nc2cc(C)nc3nc(C)nn23)cc1 | -5.61 | 4.27 | -4.45 | 103% | 103% | 0.015 | 1
8 | c1ccc(Cn2ncc3ccccc32)cc1 | -3.05 | 4.4 | -1.05 | 94.8% | 98% | -0.165 | -0.97
9 | Nc1c(C(=O)c2ccc(Br)s2)oc2ccccc12 | -9.21 | -4.51 | -5.46 | 88.8% | 88.7% | -0.045 | 2.7
10 | CC(=O)c1cccc(NC(=O)C2CCCN2S(=O)(=O)c2cccc3cccnc23)c1 (configuration not stated) | -1.04 | 3.5 | -5.23 | 74.4% | 82.7% | 1.09 | 6.23
11 | CC(=O)c1cccc(NC(=O)c2cc3ccccn3n2)c1 | -5.62 | 4.32 | -2.31 | 99% | 95.8% | 0.705 | -0.31
12 | Cc1cccc(CC(=O)Nc2cc(=O)n(C)c(=O)n2C)c1 | -3.74 | -4.44 | -1.1 | 100% | 97.4% | 1.84 | 0.48
13 | O=C1CC(c2ccco2)Sc2nc3ccccc3n21 (configuration not stated) | -10.5 | 13.4 | -3.98 | 67.2% | 80.3% | 0.365 | 1.62
14 | C=CCOc1cccc(C2C(C(=O)c3ccco3)=C(O)C(=O)N2CCN2CCOCC2)c1 (configuration not stated) | -9.71 | -10.5 | -2.85 | 94.1% | 93.2% | 0.795 | -0.11
15 | CCOC(=O)c1c(C)n(C)c2ccc(OCC(O)CN3CCC(C)CC3)cc12 (configuration not stated) | -1.52 | 4.4 | -5.47 | 70.2% | 75.8% | 0.415 | -0.57
16 | COc1ccc(C(=O)c2cn[nH]c2-c2cc(Cl)ccc2O)cc1 | 3.93 | 4.28 | -1.77 | 87.7% | 78.7% | 1.17 | 3.53
17 | Cc1noc(C(=O)N2CCN(c3ccc(F)cc3)CC2)c1Cl | -12.6 | -16.4 | 1.26 | 105% | 101% | 2.11 | 9.11
18 | Cc1c(N2C(=O)CSC23C(=O)Nc2ccccc23)c(=O)n(-c2ccccc2)n1C (configuration not stated) | -10.1 | -11.7 | -3.38 | 90.4% | 91.8% | 3.84 | 3.91

Row | Structure (SMILES) | growth inhibition [1] [%] | growth inhibition [2] [%] | viability increase [3] [%] | viability [4] | viability [5] | inhibition [6] [%] | RAM network inhibition [7] [%]
19 | COc1ccc(Cl)cc1NC(=O)C1CSC(c2ccncc2)=N1 (configuration not stated) | 1.68 | -12.2 | -8.24 | 65.2% | 61.5% | 0.41 | 5.11
20 | COC(=O)c1c(NC(=O)CCCC(=O)O)sc(C)c1C | -6.98 | 3.54 | -3.07 | 91.8% | 87.9% | 0.305 | 3.63
21 | CCOc1ccccc1CNS(=O)(=O)c1ccc2c(c1)oc(=O)n2C | -8.67 | -0.955 | -1.75 | 102% | 94% | -0.575 | 1.03
22 | Cn1c(Cn2c(=O)sc3ccccc32)nnc1SCC(=O)N1CCc2ccccc21 | -8.97 | -4.5 | -1.09 | 86.1% | 92.6% | 2.98 | 2.79
23 | COC(=O)c1ccc(Nc2cc(C)nc3nc(C)nn23)cc1 | -10.5 | -4.57 | -2.65 | 97.3% | 94.6% | 1.67 | 0.77
24 | CCOC(=O)C1CCCN(C(=O)Cn2ncc3c(=O)oc4ccc(C)cc4c32)C1 (configuration not stated) | -11.9 | -24.9 | -1.41 | 106% | 95% | 2.19 | 3.43
25 | COc1ccc(OC)c(C2CC(=O)c3c([nH]c(C(=O)OC(C)C)c3C)C2)c1 (configuration not stated) | -9.82 | -21.9 | -7.46 | 15.2% (active) | 14.8% (active) | 1.69 | 0.97
26 | CCOC12NC(=O)CC(=O)N1C(c1ccccc1)=CS2 (configuration not stated) | -16 | -6.23 | 2.97 | 100% | 104% | 1.85 | 6.38
27 | CCc1ccc(NC(=O)c2cnc3n(c2=O)CCS3)cc1 | -1.06 | 0.895 | -2.9 | 95.2% | 85.9% | 2.82 | 0.15
28 | COc1cccc(C2CC(c3ccccc3C)n3nc(N)nc3N2)c1 (configuration not stated) | -7.81 | 7.97 | -2.32 | 107% | 86.5% | 0.35 | 8.21
29 | Cc1onc(-c2ccccc2Cl)c1C(=O)Nc1c(C)n(C)n(-c2ccccc2)c1=O | -7.2 | 3.75 | 0.84 | 104% | 103% | 0.355 | 3.34
30 | O=C(CCCCn1c(=O)[nH]c2ccccc2c1=O)N1CCN(c2ncccn2)CC1 | -13.4 | -20.2 | -1.54 | 104% | 105% | 0.76 | 0.58
31 | COc1cc2c(cc1OC)C(c1ccco1)CC(=O)N2 (configuration not stated) | -6.61 | -1.62 | -2.43 | 101% | 101% | 1.06 | 3.34
32 | O=C(NC(O)C(=O)c1ccccc1)c1cccs1 (configuration not stated) | 5.04 | -5.63 | -3.2 | 95.4% | 101% | 1.66 | 2.71
33 | CN(C)c1nc(Oc2ccc(/C=N/O)cc2)nc(N(C)C)n1 | -9.5 | 4.05 | -2.72 | 101% | 85.1% | 1.58 | 2.8
34 | CCC(=O)N1C(C(=O)O)CSC1c1ccc(OC)cc1 (configuration not stated) | -0.64 | 6.29 | -0.61 | 98.1% | 93.5% | 1.16 | 2.87
35 | COc1cc(NC(=O)Cc2ccccc2)cc(OC)c1 | -1.66 | -4.67 | -2.51 | 107% | 96.7% | 1.11 | 0.25
36 | Cc1nnc(SCC(=O)NC(C)c2ccccc2)[nH]c1=O (configuration not stated) | -10.9 | -9.25 | -1.16 | 101% | 99.3% | 4.54 | 5.85

Reference: PubChem BioAssay
